What was measured:
Assay type in all cases: functional
[1] = system: Candida albicans; test: Antifungal activity against Candida albicans ATCC 2091 assessed as growth inhibition zone at 50 ug after 24 hrs by Kirby-Bauer agar diffusion assay; details: ATCC 2091, 24 h, read-out: IZ
How it was run: (§1)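 Disk diffusion on yeast nitrogen base agar, swabbed with a McFarland 0.5 suspension in saline. 6 mm cellulose disks carried 10 µL of a 5 mg/mL CH2Cl2 stock (50 ug per disk), air-dried, three disks per plate. Plates were sealed and incubated 24 h at 37°C. Cleared inhibition zones were measured and averaged over triplicates.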

[2] = system: Cyberlindnera jadinii; test: Antifungal activity against Candida utilis ATCC 29950 assessed as growth inhibition zone at 50 ug after 24 by Kirby-Bauer agar diffusion assay; details: Williopsis jadinii, read-out: IZ; how it was run: as §1
[3] = system: Nakaseomyces glabratus; test: Antifungal activity against Candida glabrata ATCC 15126 assessed as growth inhibition zone at 50 ug after 24 hrs by Kirby-Bauer agar diffusion assay; details: ATCC 15126, 24 h, read-out: IZ; how it was run: as §1
[4] = system: Pichia kudriavzevii; test: Antifungal activity against Candida krusei ATCC 14243 assessed as growth inhibition zone at 50 ug after 24hrs by Kirby-Bauer agar diffusion assay; details: ATCC 14243, 24 h, read-out: IZ; how it was run: as §1
[5] = system: Candida parapsilosis; test: Antifungal activity against Candida parapsilosis ATCC 22019 assessed as growth inhibition zone at 50 ug after 24 hrs by Kirby-Bauer agar diffusion assay; details: Lodderomyces parapsilosis, ATCC 22019, 24 h; read-out: IZ; how it was run: as §1
[6] = system: Clavispora lusitaniae; test: Antifungal activity against Candida lusitaniae ATCC 34449 assessed as growth inhibition zone at 50 ug after 24 by Kirby-Bauer agar diffusion assay; details: read-out: IZ; how it was run: as §1
[7] = system: Kluyveromyces marxianus; test: Antifungal activity against Candida kefyr ATCC 20409 assessed as growth inhibition zone at 50 ug after 24 hrs by Kirby-Bauer agar diffusion assay; details: ATCC 20409, 24 h, read-out: IZ; how it was run: as §1
[8] = system: Candida tropicalis; test: Antifungal activity against Candida tropicalis clinical isolate assessed as growth inhibition zone at 50 ug after 24 hrs by Kirby-Bauer agar diffusion assay; details: read-out: IZ; how it was run: as §1

SMILES | zone of inhibition at 50 µg/disc [1] [mm] | zone of inhibition at 50 µg/disc [2] [mm] | zone of inhibition at 50 µg/disc [3] [mm] | zone of inhibition at 50 µg/disc [4] [mm] | zone of inhibition at 50 µg/disc [5] [mm] | zone of inhibition at 50 µg/disc [6] [mm] | zone of inhibition at 50 µg/disc [7] [mm] | zone of inhibition at 50 µg/disc [8] [mm]
CO[C@H]1C(=O)N(SC)[C@H]1c1ccccc1I | 16 | 15 | 20 | 0 | 22 | 17 | 15 | 15
CO[C@H]1C(=O)N(SC)[C@H]1c1ccc(F)cc1 | 16 |  | 0 | 0 | 21 | 0 |  | 0
CSN1C(=O)[C@H](OC(C)=O)[C@@H]1CCc1ccccc1 | 0 | 0 | 15 | 0 | 0 | 0 | 13 | 0
CO[C@H]1C(=O)N(SC)[C@H]1/C=C/c1ccccc1 | 27 | 19 | 16 | 0 | 13 | 14 | 14 | 14
CO[C@H]1C(=O)N(SC)[C@H]1c1cccc(F)c1 | 14 | 16 | 0 | 0 | 22 | 0 | 13 | 0
CO[C@H]1C(=O)N(SC)[C@H]1c1cccc(Cl)c1 | 23 | 19 | 21 | 0 | 28 | 13 | 13 | 20
CSN1C(=O)[C@@H](OC(C)=O)[C@H]1c1ccccc1 | 14 | 16 | 0 | 0 | 0 | 10 | 0 | 11
CSN1C(=O)[C@H](OC(C)=O)[C@@H]1c1ccccc1 | 14 | 16 | 0 | 0 | 0 | 15 | 9 | 15
CO[C@H]1C(=O)N(SC)[C@H]1c1cc(F)c(F)cc1F | 25 | 14 | 14 | 0 | 22 | 14 | 16 | 20
CO[C@H]1C(=O)N(SC)[C@H]1c1ccccc1Br | 25 | 25 | 17 | 0 | 40 | 19 | 13 | 21
CO[C@H]1C(=O)N(SC)[C@H]1CCc1ccccc1 | 34 | 28 | 20 | 0 | 14 | 15 | 24 | 17
CO[C@H]1C(=O)N(SC)[C@H]1c1cc(Cl)cc(Cl)c1Cl | 23 | 19 | 31 | 0 | 26 | 23 | 30 | 22
CO[C@H]1C(=O)N(SC)[C@H]1c1cccc(Br)c1 | 20 | 14 | 17 | 0 | 18 | 15 | 14 | 18
CO[C@H]1C(=O)N(SC)[C@H]1c1ccc(Br)cc1 | 25 | 17 | 19 | 0 | 23 | 17 | 17 | 20
CSN1C(=O)[C@H](Oc2ccccc2)[C@@H]1/C=C/c1ccccc1 | 0 | 0 | 9 | 0 | 0 | 0 | 0 | 0
CO[C@H]1C(=O)N(SC)[C@H]1c1cc(F)c(F)c(F)c1 | 25 | 29 | 18 | 0 | 34 | 25 | 17 | 19
CO[C@H]1C(=O)N(SC)[C@H]1c1ccccc1F | 15 | 14 | 0 | 0 | 19 | 0 | 15 | 0
CO[C@H]1C(=O)N(SC)[C@H]1c1ccc(I)cc1 | 16 | 20 | 22 | 0 | 25 | 20 | 19 | 12
CO[C@H]1C(=O)N(SC)[C@H]1c1ccc(Cl)cc1 | 0 | 0 | 0 | 0 | 0 | 14 | 10 | 0
CO[C@H]1C(=O)N(SC)[C@H]1c1cc(F)cc(F)c1F | 18 | 16 | 11 | 0 | 22 | 17 | 15 | 24
CCC(C)SN1C(=O)[C@H](OC)[C@@H]1c1ccccc1Cl (stereo partly drawn) | 16 | 0 | 0 | 0 | 0 | 0 | 0 | 13
CSN1C(=O)[C@H](Oc2ccccc2)[C@@H]1CCc1ccccc1 | 25 | 21 | 18 | 0 | 14 | 14 | 19 | 19
CO[C@H]1C(=O)N(SC)[C@H]1c1ccc(Cl)cc1Cl | 27 | 21 | 32 | 0 | 31 | 22 | 28 | 23
CO[C@H]1C(=O)N(SC)[C@H]1c1cccc(I)c1 | 14 | 15 | 19 | 0 | 22 | 19 | 15 | 14
CSN1C(=O)[C@H](OC(C)=O)[C@@H]1/C=C/c1ccccc1 | 0 | 13 | 14 | 0 | 0 | 0 | 12 | 0

— ChEMBL document CHEMBL1156595, “Studies on the antifungal properties of N-thiolated beta-lactams” (2008)
